This is an account of results in PubChem BioAssay.

The nature of experiment [1]: inhibitors of TNFa-induced NFkB p65 translocation, primary screen, imaging, HUVEC, MLSMR starter and 10KST1 sets (AID 438;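 active = inhibition above 20% together with a positive visual image hit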;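 also: compound added about 3h40 before a 20 min TNFalpha stimulation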;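 as to inhibition: signal is the nuclear over cytoplasmic p65 intensity ratio per well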). Conditions: HUVEC TNFa-induced p65 nuclear translocation; cell count: measured here: nuclei count (cytotoxicity indicator), at 2.08 µM; inhibition: at 2 µM, stronger effect = higher value, 0% TNFa-plus-vehicle, 100% no-TNFa wells.
Experiment [2] can be described thus: inhibitors of mutant huntingtin aggregation, primary screen, imaging, exon1htt(103Q)mCFP cells, high-content imaging (AID 483;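 active = visual image review flags a hit and inhibition of aggregation exceeds 20%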;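 also: compound exposure lasted 3 days before fixation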;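 as to nuclei count: percent of the per-plate median nuclei count of sample wells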). Conditions: exon1htt(103Q)mCFP cell line, aggregate imaging, at 2 µM; inhibition of aggregation: stronger effect = higher value; nuclei count: measured here: cell count, toxicity.
Experiment [3] is described as follows: inhibitors of E-selectin induction by TNFa, primary screen, imaging, HUVEC, immunofluorescence, MLSMR starter and 10KST1 sets (AID 487).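 As to inhibition: signal is fraction of cell area covered by stained E-selectin grains.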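 As to nuclei count: 100% = median nuclei count of all wells on the same plate.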 The settings on record: HUVEC TNFalpha-induced E-selectin immunofluorescence imaging, at 2 µM; inhibition: stronger effect = higher value; nuclei count: measured here: cell number, toxicity.
The target of experiment [4] is Voltage-gated potassium channel subunit beta-2 (Rattus norvegicus) (UniProt P62483). The experiment in a line: KvBeta enzyme negative modulators, primary screen, biochemical, NADPH fluorescence (AID 622;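 active = fluorescence slope higher than the sample average by over 3 SD, cut at about -0.22 in these data, passing the limit was not always enough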;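 also: slope of raw intensity against log time taken from 70 to 1610 s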). The settings on record: recombinant KvBeta, 4-cyanobenzaldehyde reduction, at 10 µM, stronger effect = higher value.
Experiment [5] shares this target. As to the kind of experiment: KvBeta positive modulators, primary screen, biochemical, NADPH fluorescence (AID 623;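 active = NADPH fluorescence slope more negative than the mean of all samples by about 3 SD, 99.7% confidence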;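 also: fluorescence intensity change per second fitted from 20 to 320 s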). Conditions: Recombinant KvBeta, NADPH fluorescence decrease slope, 10 min; at 10 µM; stronger effect = lower value.
In experiment [6] the target is Muscarinic acetylcholine receptor M4 (Homo sapiens) (UniProt P08173). The experiment in a line: compounds altering M4/GIRK thallium flux, either direction, primary screen, M4 allosteric agonist project, cell-based, HEK293 M4/GIRK, BTC-AM (AID 625;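 active = fluorescence slope after compound addition differing from the mean of all tested samples at 99.7% confidence, mostly higher but some lower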;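 also: thallium influx through GIRK channels coupled to M4 in HEK293 cells with BTC-AM dye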). The settings on record: at 10 µM, actives lie on both sides. The method in brief:
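Material – HEK293 cells with M4 receptor and GIRK channels · Buffer or medium – pH 7.3 thallium assay buffer · Doses – one dose, 10 µM final · Timing – cells overnight at 37 °C, BTC-AM loading 1 h, reads 2 min total · Measured by – kinetic fluorescence with BTC-AM dye · Controls – carbachol and DMSO controls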

Experiment [7] is described as follows: inhibitors of Sendai virus-induced IRF3 signaling, primary screen, TLR/RLR signaling modifier project, cell-based, Sendai virus stimulus, luciferase, 10K MLSCN set (AID 602276;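 active = inhibition at or above 50% at 10 µM; inactive = inhibition below 50%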;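 also: firefly luciferase from ISG56 promoter only with Renilla not read in this screen; 0% = Sendai virus plus DMSO and 100% = medium plus DMSO without virus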). Conditions: HEK293 RL24 IRF3 luciferase reporter, at 10 µM, stronger effect = higher value.
Experiment [8] in a line: inhibitors of poly I:C-induced TLR3 signaling, primary screen, cell-based, poly I:C stimulus, luciferase, 10K MLSCN set (AID 602277;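 active = inhibition of the reporter signal at or above 50%; inactive = inhibition below 50%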). The settings on record: HEK293-TLR3 RL24 IRF3 luciferase reporter, at 10 µM, stronger effect = higher value.

Each structure is given as a SMILES string. The source made the active and inactive calls.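 The calls were made as follows, unless noted: active = visually confirmed hit in the image check and inhibition above 20%; inconclusive = visually confirmed hit but inhibition not above 20%; inactive = no visual hit in the image check.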

Chain of Muscarinic acetylcholine receptor M4 (Homo sapiens) (P08173 whole entry, looked up): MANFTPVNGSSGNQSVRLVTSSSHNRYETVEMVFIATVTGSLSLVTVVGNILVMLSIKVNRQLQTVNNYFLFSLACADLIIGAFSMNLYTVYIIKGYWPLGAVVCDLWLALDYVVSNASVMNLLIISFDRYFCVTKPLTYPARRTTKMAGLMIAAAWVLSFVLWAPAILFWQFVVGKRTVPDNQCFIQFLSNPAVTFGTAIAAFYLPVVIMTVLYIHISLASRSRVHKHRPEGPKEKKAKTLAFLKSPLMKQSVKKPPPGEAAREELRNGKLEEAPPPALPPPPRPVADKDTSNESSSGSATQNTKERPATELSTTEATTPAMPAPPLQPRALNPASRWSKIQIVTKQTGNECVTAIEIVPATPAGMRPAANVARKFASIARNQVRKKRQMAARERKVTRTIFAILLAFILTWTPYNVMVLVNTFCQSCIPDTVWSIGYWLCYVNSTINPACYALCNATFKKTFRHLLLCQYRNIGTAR
Chain of Voltage-gated potassium channel subunit beta-2 (Rattus norvegicus) (P62483 whole entry, looked up): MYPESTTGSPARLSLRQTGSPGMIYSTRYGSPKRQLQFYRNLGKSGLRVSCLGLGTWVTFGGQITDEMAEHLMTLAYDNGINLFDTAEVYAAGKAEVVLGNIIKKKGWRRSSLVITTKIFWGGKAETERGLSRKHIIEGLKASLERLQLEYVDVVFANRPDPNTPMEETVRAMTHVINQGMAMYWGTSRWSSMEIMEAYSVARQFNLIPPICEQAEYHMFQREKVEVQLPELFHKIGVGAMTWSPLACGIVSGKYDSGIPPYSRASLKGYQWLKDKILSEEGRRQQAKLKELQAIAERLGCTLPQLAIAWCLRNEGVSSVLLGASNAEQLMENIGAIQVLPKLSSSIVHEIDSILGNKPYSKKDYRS

Take `COc1ccc(N2C(=O)CC(NC3CC3)C2=O)cc1` (centres undefined): the cell count in experiment [1] was found to be 416. Besides, the inhibition is 9.4% (inactive) in experiment [1], 7.7% (inactive) in experiment [3], 16.4% (inactive) in experiment [7] and 24% (inactive) in experiment [8]. Also, in experiment [2], the inhibition of aggregation is 0.9% (inactive). The nuclei count was 108% in experiment [2] and 110% in experiment [3]. Moreover, the fluorescence slope in experiment [4] is -0.577 (inactive); in experiment [6] it was 0.00561 (inactive). Moreover, in experiment [5], the NADPH fluorescence slope is 1.5e-05 (inactive).

In the case of `O=C(NCc1ccco1)C1Cc2ccccc2CN1S(=O)(=O)c1ccccc1F` (centres undefined), the cell count in experiment [1] turned out to be 654. The inhibition in experiment [1] was 7.7% (inactive); in experiment [3], -30% (inactive); in experiment [7], 6.51% (inactive); in experiment [8], -0.697% (inactive). Besides, the inhibition of aggregation in experiment [2] is 26.2% (inactive). Moreover, the nuclei count in experiment [2] was determined as 95.5%; in experiment [3], 98.1%. Besides, the fluorescence slope was -0.591 (inactive) in experiment [4] and 0.0061 (inactive) in experiment [6]. For the same compound, the NADPH fluorescence slope in experiment [5] is -1.7e-05 (inactive).

Turning to `CCNC(=O)CC1C(=O)N(c2ccc(F)cc2)C(=O)N1CCC(C)C` (centres undefined), in experiment [1], the cell count turned out to be 357. The inhibition in experiment [1] is -10.8% (inactive); in experiment [3], -21.1% (inactive); in experiment [7], 4.4% (inactive); in experiment [8], 15.9% (inactive). The inhibition of aggregation in experiment [2] is 17.4% (inactive). In addition, the results for the nuclei count in experiment [2] and in experiment [3] were 92.3% and 106%, respectively. Further, the fluorescence slope in experiment [4] is -0.525 (inactive); in experiment [6], 0.00457 (inactive). Also, the NADPH fluorescence slope in experiment [5] is -5.9e-06 (inactive).

Turning to `COc1ccc(N(CC(=O)Nc2ccccc2SC)S(C)(=O)=O)cc1OC`, in experiment [1], the cell count turned out to be 485. The inhibition in experiment [1] was -15.7% (inactive); in experiment [3], -4.5% (inactive); in experiment [7] it was 19.9% (inactive); in experiment [8] it was 19.3% (inactive). In addition, in experiment [2], the inhibition of aggregation is -12% (inactive). Moreover, the nuclei count in experiment [2] was 65.5%; in experiment [3], 102%. The fluorescence slope in experiment [4] is -0.468 (inactive); in experiment [6], 0.00494 (inactive). Besides, in experiment [5], the NADPH fluorescence slope is -9.7e-06 (inactive).

For `COC(=O)c1cc(OC)c(OC)cc1NC(=O)CC1CCCCC1`, the cell count in experiment [1] was found to be 291. For the same compound, the inhibition is -8.9% (inactive) in experiment [1], 36.1% (inactive) in experiment [3], 11.3% (inactive) in experiment [7] and 11.2% (inactive) in experiment [8]. The inhibition of aggregation in experiment [2] is 0.4% (inactive). The nuclei count in experiment [2] is 84.5%; in experiment [3], 73.5%. Also, the figures for the fluorescence slope in experiment [4] and in experiment [6] were -0.558 (inactive) and 0.00549 (inactive), respectively. In addition, the NADPH fluorescence slope in experiment [5] is -2.3e-05 (inactive).

`O=c1oc(-c2ccco2)nc2ccccc12`: the cell count in experiment [1] stood at 460. The inhibition in experiment [1] was 1% (inactive); in experiment [3], -332% (inactive); in experiment [7], 13.9% (inactive); in experiment [8] it was 15.3% (inactive). Also, in experiment [2], the inhibition of aggregation is 2.1% (inactive). Moreover, the nuclei count came to 92.5% in experiment [2] and 132% in experiment [3]. The fluorescence slope in experiment [4] was -0.559 (inactive); in experiment [6], 0.00609 (inactive). The NADPH fluorescence slope in experiment [5] was -4.2e-05 (inactive).

Consider `CCOC(=O)CSC1=Nc2ccccc2C2=NC(CC(=O)NCc3cccs3)C(=O)N12` (centres undefined), for which the cell count in experiment [1] was 224. For the same compound, the inhibition in experiment [1] is 7.2% (inactive); in experiment [3] it was 26% (inactive); in experiment [7], 0.227% (inactive); in experiment [8], 9.15% (inactive). In addition, the inhibition of aggregation in experiment [2] is 13.9% (inactive). Also, the figures for the nuclei count in experiment [2] and in experiment [3] were 81.6% and 78.1%, respectively. In addition, the fluorescence slope was -0.572 (inactive) in experiment [4] and 0.00528 (inactive) in experiment [6]. For the same compound, in experiment [5], the NADPH fluorescence slope was -5.5e-05 (inactive).

With `O=C(OCCCN1C(=O)c2ccccc2C1=O)c1ccco1`, the cell count in experiment [1] is 643. For the same compound, the inhibition was -2.2% (inactive) in experiment [1], 33.4% (inactive) in experiment [3], -6.62% (inactive) in experiment [7] and -11.6% (inactive) in experiment [8]. Also, in experiment [2], the inhibition of aggregation was 17.8% (inactive). The nuclei count was found to be 96.8% in experiment [2] and 98.5% in experiment [3]. The values for the fluorescence slope in experiment [4] and in experiment [6] were -0.482 (inactive) and 0.00571 (inactive), respectively. The NADPH fluorescence slope in experiment [5] was 4.2e-05 (inactive).

`COc1ccccc1NC(=O)C(O)C(O)C(=O)Nc1ccccc1OC` (centres undefined): the cell count in experiment [1] worked out at 350. Besides, the inhibition in experiment [1] was 8.6% (inactive); in experiment [3], -101% (inactive); in experiment [7] it was -7.84% (inactive); in experiment [8], -0.666% (inactive). Also, in experiment [2], the inhibition of aggregation was 2.9% (inactive). The figures for the nuclei count in experiment [2] and in experiment [3] were 84.5% and 101%, respectively. The fluorescence slope in experiment [4] was -0.351 (inactive); in experiment [6] it was 0.00694 (inactive). In addition, the NADPH fluorescence slope in experiment [5] is -4.1e-05 (inactive).

As for `CCC(=O)Nc1ccc(F)c(Cl)c1`, the cell count in experiment [1] was determined as 292. Besides, the inhibition in experiment [1] is 1.5% (inactive); in experiment [3] it was -76% (inactive); in experiment [7], 21.2% (inactive); in experiment [8] it was 13.9% (inactive). The inhibition of aggregation in experiment [2] was 7.9% (inactive). In addition, the results for the nuclei count in experiment [2] and in experiment [3] were 108% and 124%, respectively. The fluorescence slope in experiment [4] is -0.538 (inactive); in experiment [6] it was 0.0059 (inactive). Also, the NADPH fluorescence slope in experiment [5] is 9.9e-07 (inactive).

For the compound `CNC(=O)CC(C(=O)O)c1ccc(OCC(C)C)cc1` (centres undefined), the cell count in experiment [1] worked out at 611. Also, the inhibition was -1.5% (inactive) in experiment [1], 13.6% (inactive) in experiment [3], 9.55% (inactive) in experiment [7] and 16.9% (inactive) in experiment [8]. For the same compound, the inhibition of aggregation in experiment [2] was -15.2% (inactive). The nuclei count in experiment [2] was determined as 114%; in experiment [3], 103%. For the same compound, the fluorescence slope in experiment [4] was -0.562 (inactive); in experiment [6] it was 0.00333 (inactive). In experiment [5], the NADPH fluorescence slope was -8.4e-05 (inactive).

Consider `Cc1ccccc1NC(=O)c1ccc(NC(=O)c2ccco2)cc1`, for which the cell count in experiment [1] was found to be 423. Moreover, the inhibition in experiment [1] is -1% (inactive); in experiment [3], -30.5% (inactive); in experiment [7], -7.81% (inactive); in experiment [8], -35.1% (inactive). The inhibition of aggregation in experiment [2] is 10.9% (inactive). Besides, the nuclei count is 116% in experiment [2] and 113% in experiment [3]. For the same compound, the fluorescence slope in experiment [4] is -0.462 (inactive); in experiment [6] it was 0.00647 (inactive). Moreover, the NADPH fluorescence slope in experiment [5] was -2.6e-05 (inactive).

With `CC(=O)Nc1ccc(NC(=O)c2ccccc2F)cc1`, the cell count in experiment [1] was found to be 345. Besides, the inhibition was -4.6% (inactive) in experiment [1], -14.4% (inactive) in experiment [3], -10.5% (inactive) in experiment [7] and -55% (inactive) in experiment [8]. Besides, in experiment [2], the inhibition of aggregation is 1.3% (inactive). The nuclei count in experiment [2] was 102%; in experiment [3], 116%. Moreover, the fluorescence slope in experiment [4] was -0.556 (inactive); in experiment [6] it was 0.00528 (inactive). Besides, the NADPH fluorescence slope in experiment [5] was -1.7e-05 (inactive).

For the compound `Cc1cc2c(c(=O)n1CCc1ccccc1)C(C(C)C)C(C#N)=C(N)O2` (centres undefined), the cell count in experiment [1] was 565. Further, the inhibition in experiment [1] was 11.2% (inactive); in experiment [3] it was -39% (inactive); in experiment [7], 15.9% (inactive); in experiment [8] it was 25.8% (inactive). Also, the inhibition of aggregation in experiment [2] is -1.8% (inactive). Besides, the nuclei count in experiment [2] worked out at 106%; in experiment [3] it was 123%. Further, the fluorescence slope in experiment [4] is -0.577 (inactive); in experiment [6] it was 0.00377 (inactive). The NADPH fluorescence slope in experiment [5] was -7.9e-05 (inactive).
